Tested on: HEK-293T
Assay: Multiplex assay against HEK293T
Format: toxicity, cell-based
Details: human
How it was run: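 Hoechst33342, BioTracker Green Microtubule Cytoskeleton Dye, MitoTracker Red and Annexin V Alexa Fluor 680 were added to live cells at seeding, and imaging on a CQ1 microscope at 37°C and 5% CO2 followed compound addition. Gating by CellPathfinder machine learning separated cells into Hoechst high-intensity objects or normal cells, then normal cells into healthy, pyknosed or fragmented nuclei, then pyknosed cells into mitotic or apoptotic. Per cents of healthy-nucleus cells are reported for the tubulin, mitochondrial-mass and membrane-permeability phenotypes.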

[1] = 12 h, 1 µM, compound concentration 1 uM, replicate 1
[2] = 12 h, 1 µM, compound concentration 1 uM, replicate 2
[3] = 12 h, 10 µM, compound concentration 10 uM, replicate 1
[4] = 12 h, 10 µM, compound concentration 10 uM, replicate 2
[5] = 24 h, 1 µM, compound concentration 1 uM, replicate 1
[6] = 24 h, 1 µM, compound concentration 1 uM, replicate 2
[7] = 24 h, 10 µM, compound concentration 10 uM, replicate 1
[8] = 24 h, 10 µM, compound concentration 10 uM, replicate 2
[9] = 48 h, 1 µM, compound concentration 1 uM, replicate 1
[10] = 48 h, 1 µM, compound concentration 1 uM, replicate 2
[11] = 48 h, 10 µM, compound concentration 10 uM, replicate 1
[12] = 48 h, 10 µM, compound concentration 10 uM, replicate 2

Compound: COc1ccc2[nH]c(I)c(CCNC(C)=O)c2c1 [IODOMELATONIN]
- Population Apoptotic (%) [1]: 42%
- Population Fragmented Nuclei (%) [1]: 4%
- Population Healthy Nuclei (%) [1]: 80%
- Population Hoechst High Intensity Objects (%) [1]: 5%
- Population Membrane Permeable-Phenotype (%) [1]: 1%
- Population Mitochondria Different-Phenotype (%) [1]: 43%
- Population Mitotic Cells (%) [1]: 57%
- Population Normal (%) [1]: 94%
- Population Pyknosed Nuclei (%) [1]: 14%
- Population Tubulin-Different-Phenotype (%) [1]: 35%
- Total Cell Count [1]: 388
- Population Apoptotic (%) [2]: 59%
- Population Fragmented Nuclei (%) [2]: 5%
- Population Healthy Nuclei (%) [2]: 84%
- Population Hoechst High Intensity Objects (%) [2]: 7%
- Population Membrane Permeable-Phenotype (%) [2]: 0%
- Population Mitochondria Different-Phenotype (%) [2]: 64%
- Population Mitotic Cells (%) [2]: 40%
- Population Normal (%) [2]: 92%
- Population Pyknosed Nuclei (%) [2]: 10%
- Population Tubulin-Different-Phenotype (%) [2]: 32%
- Total Cell Count [2]: 400
- Population Apoptotic (%) [3]: 38%
- Population Fragmented Nuclei (%) [3]: 11%
- Population Healthy Nuclei (%) [3]: 77%
- Population Hoechst High Intensity Objects (%) [3]: 8%
- Population Membrane Permeable-Phenotype (%) [3]: 0%
- Population Mitochondria Different-Phenotype (%) [3]: 52%
- Population Mitotic Cells (%) [3]: 61%
- Population Normal (%) [3]: 91%
- Population Pyknosed Nuclei (%) [3]: 10%
- Population Tubulin-Different-Phenotype (%) [3]: 29%
- Total Cell Count [3]: 445
- Population Apoptotic (%) [4]: 46%
- Population Fragmented Nuclei (%) [4]: 8%
- Population Hoechst High Intensity Objects (%) [4]: 12%
- Population Mitochondria Different-Phenotype (%) [4]: 62%
- Population Mitotic Cells (%) [4]: 53%
- Population Normal (%) [4]: 87%
- Population Pyknosed Nuclei (%) [4]: 14%
- Population Tubulin-Different-Phenotype (%) [4]: 25%
- Total Cell Count [4]: 316
- Population Apoptotic (%) [5]: 38%
- Population Fragmented Nuclei (%) [5]: 8%
- Population Healthy Nuclei (%) [5]: 80%
- Population Hoechst High Intensity Objects (%) [5]: 3%
- Population Membrane Permeable-Phenotype (%) [5]: 1%
- Population Mitochondria Different-Phenotype (%) [5]: 24%
- Population Mitotic Cells (%) [5]: 61%
- Population Normal (%) [5]: 96%
- Population Pyknosed Nuclei (%) [5]: 11%
- Population Tubulin-Different-Phenotype (%) [5]: 23%
- Total Cell Count [5]: 511
- Population Apoptotic (%) [6]: 44%
- Population Fragmented Nuclei (%) [6]: 9%
- Population Healthy Nuclei (%) [6]: 78%
- Population Hoechst High Intensity Objects (%) [6]: 8%
- Population Membrane Permeable-Phenotype (%) [6]: 0%
- Population Mitochondria Different-Phenotype (%) [6]: 37%
- Population Mitotic Cells (%) [6]: 55%
- Population Normal (%) [6]: 91%
- Population Tubulin-Different-Phenotype (%) [6]: 14%
- Total Cell Count [6]: 497
- Population Apoptotic (%) [7]: 32%
- Population Fragmented Nuclei (%) [7]: 11%
- Population Healthy Nuclei (%) [7]: 77%
- Population Hoechst High Intensity Objects (%) [7]: 5%
- Population Membrane Permeable-Phenotype (%) [7]: 1%
- Population Mitochondria Different-Phenotype (%) [7]: 31%
- Population Mitotic Cells (%) [7]: 67%
- Population Normal (%) [7]: 94%
- Population Pyknosed Nuclei (%) [7]: 10%
- Population Tubulin-Different-Phenotype (%) [7]: 25%
- Total Cell Count [7]: 568
- Population Apoptotic (%) [8]: 40%
- Population Fragmented Nuclei (%) [8]: 5%
- Population Healthy Nuclei (%) [8]: 81%
- Population Hoechst High Intensity Objects (%) [8]: 9%
- Population Membrane Permeable-Phenotype (%) [8]: 0%
- Population Mitochondria Different-Phenotype (%) [8]: 48%
- Population Mitotic Cells (%) [8]: 59%
- Population Normal (%) [8]: 90%
- Population Pyknosed Nuclei (%) [8]: 12%
- Population Tubulin-Different-Phenotype (%) [8]: 21%
- Total Cell Count [8]: 360
- Population Apoptotic (%) [9]: 26%
- Population Fragmented Nuclei (%) [9]: 12%
- Population Healthy Nuclei (%) [9]: 79%
- Population Hoechst High Intensity Objects (%) [9]: 4%
- Population Membrane Permeable-Phenotype (%) [9]: 1%
- Population Mitochondria Different-Phenotype (%) [9]: 19%
- Population Mitotic Cells (%) [9]: 73%
- Population Normal (%) [9]: 95%
- Population Pyknosed Nuclei (%) [9]: 7%
- Population Tubulin-Different-Phenotype (%) [9]: 16%
- Total Cell Count [9]: 770
- Population Apoptotic (%) [10]: 31%
- Population Hoechst High Intensity Objects (%) [10]: 5%
- Population Mitochondria Different-Phenotype (%) [10]: 22%
- Population Mitotic Cells (%) [10]: 68%
- Population Normal (%) [10]: 94%
- Population Pyknosed Nuclei (%) [10]: 8%
- Population Tubulin-Different-Phenotype (%) [10]: 14%
- Total Cell Count [10]: 622
- Population Apoptotic (%) [11]: 23%
- Population Fragmented Nuclei (%) [11]: 16%
- Population Healthy Nuclei (%) [11]: 77%
- Population Hoechst High Intensity Objects (%) [11]: 1%
- Population Membrane Permeable-Phenotype (%) [11]: 1%
- Population Mitochondria Different-Phenotype (%) [11]: 16%
- Population Mitotic Cells (%) [11]: 76%
- Population Normal (%) [11]: 98%
- Population Pyknosed Nuclei (%) [11]: 5%
- Population Tubulin-Different-Phenotype (%) [11]: 11%
- Total Cell Count [11]: 860
- Population Apoptotic (%) [12]: 25%
- Population Fragmented Nuclei (%) [12]: 15%
- Population Healthy Nuclei (%) [12]: 75%
- Population Hoechst High Intensity Objects (%) [12]: 2%
- Population Membrane Permeable-Phenotype (%) [12]: 0%
- Population Mitochondria Different-Phenotype (%) [12]: 24%
- Population Mitotic Cells (%) [12]: 74%
- Population Normal (%) [12]: 97%
- Population Pyknosed Nuclei (%) [12]: 9%
- Population Tubulin-Different-Phenotype (%) [12]: 16%
- Total Cell Count [12]: 613

— ChEMBL document CHEMBL5058577, “EUbOPEN Chemogenomics Library 2 (Multiplex)” (2022)
